Experimental data as given in ChEMBL document CHEMBL2203123, “Synthesis and biological evaluation of some hydrazone derivatives as new anticandidal and anticancer agents” (Eur J Med Chem, 2012).

System: Nakaseomyces glabratus
Experiment: Antifungal activity against Candida glabrata Anadolu University clinical isolate after 24 hrs by microdilution susceptibility assay
Type: functional
Settings: not given
How it was run: (§1)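 Broth microdilution in Mueller Hinton Broth, compounds from DMSO stocks diluted serially; inocula standardized to 10^6 CFU/mL (McFarland 0.5) from overnight MHB cultures. Plates held 37 °C for 24 h; MIC taken as first well without turbidity, aided by 1% tetrazolium violet added for 3 h at 37 °C. Ketoconazole reference.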

MIC [µg/mL]	SMILES
> 8000	Cn1nnnc1SCC(=O)N/N=C/c1ccccc1Br
> 8000	Cn1nnnc1SCC(=O)N/N=C/c1cccc(Br)c1
> 8000	Cn1nnnc1SCC(=O)N/N=C/c1ccccc1O
> 8000	COc1ccccc1/C=N/NC(=O)CSc1nnnn1C
> 8000	Cc1ccccc1/C=N/NC(=O)CSc1nnnn1C

The remaining lines, values behind:

SMILES	MIC [µg/mL]
Cn1nnnc1SCC(=O)N/N=C/c1cccc(Cl)c1	> 8000
Cn1nnnc1SCC(=O)N/N=C/c1cccc(O)c1	> 8000
COc1cccc(/C=N/NC(=O)CSc2nnnn2C)c1	> 8000
Cc1cccc(/C=N/NC(=O)CSc2nnnn2C)c1	> 8000
Cn1nnnc1SCC(=O)N/N=C/c1cccc(Cl)c1Cl	> 8000

System: Candida albicans
Experiment: Antifungal activity against Candida albicans ATCC 10231 after 24 hrs by microdilution susceptibility assay
Type: functional
Settings: ATCC 10231, 24 h
How it was run: as §1

MIC [µg/mL]	SMILES
> 8000	Cn1nnnc1SCC(=O)N/N=C/c1ccccc1Br
> 8000	Cn1nnnc1SCC(=O)N/N=C/c1cccc(Br)c1
> 8000	Cn1nnnc1SCC(=O)N/N=C/c1ccccc1O
> 8000	COc1ccccc1/C=N/NC(=O)CSc1nnnn1C
> 8000	Cc1ccccc1/C=N/NC(=O)CSc1nnnn1C

Further lines, the compound ahead of its results:

SMILES	MIC [µg/mL]
Cn1nnnc1SCC(=O)N/N=C/c1cccc(Cl)c1	> 8000
Cn1nnnc1SCC(=O)N/N=C/c1cccc(O)c1	> 8000
COc1cccc(/C=N/NC(=O)CSc2nnnn2C)c1	> 8000
Cc1cccc(/C=N/NC(=O)CSc2nnnn2C)c1	> 8000
Cn1nnnc1SCC(=O)N/N=C/c1cccc(Cl)c1Cl	> 8000

System: NIH3T3
Experiment: Cytotoxicity against mouse NIH/3T3 cells after 24 hrs by XTT assay
Type: cell-based
Settings: NIH3T3, 24 h
How it was run: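 Mouse NIH3T3 fibroblasts grown in DMEM with fetal calf serum, penicillin/streptomycin, 37 °C, 5% CO2; 20,000 cells/well, treated after 24 h with 0.00316 µM-10 mM compound for 24 h. Viability via XTT (3 h, OD 480 nm, reference 680 nm); % inhibition computed and IC50 fitted by non-linear regression.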

SMILES	IC50 [mM]
Cn1nnnc1SCC(=O)N/N=C/c1cccc(Cl)c1	7.5
Cn1nnnc1SCC(=O)N/N=C/c1ccccc1Br	0.02
Cn1nnnc1SCC(=O)N/N=C/c1cccc(Br)c1	0.316
Cn1nnnc1SCC(=O)N/N=C/c1ccccc1O	> 10
Cn1nnnc1SCC(=O)N/N=C/c1cccc(O)c1	3.16
COc1ccccc1/C=N/NC(=O)CSc1nnnn1C	3.16
COc1cccc(/C=N/NC(=O)CSc2nnnn2C)c1	0.6
Cc1ccccc1/C=N/NC(=O)CSc1nnnn1C	6.32
Cc1cccc(/C=N/NC(=O)CSc2nnnn2C)c1	6.25
Cn1nnnc1SCC(=O)N/N=C/c1cccc(Cl)c1Cl	0.52

System: A549
Experiment: Cytotoxicity against human A549 cells after 24 hrs by XTT assay
Type: functional, cell-based
Settings: A549, 24 h
How it was run: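 A549 cells in RPMI 1640 with 10% fetal calf serum, penicillin/streptomycin, 37 °C, 5% CO2; 20,000 cells/well seeded, after 24 h exposed to compounds at 0.00316 µM-10 mM for 24 h. XTT mitochondrial activity read at 480 nm (reference 680 nm) after 3 h; % inhibition per concentration, IC50 by non-linear regression.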

SMILES	IC50 [mM]
Cn1nnnc1SCC(=O)N/N=C/c1cccc(Cl)c1	7.5
Cn1nnnc1SCC(=O)N/N=C/c1ccccc1Br	2
Cn1nnnc1SCC(=O)N/N=C/c1cccc(Br)c1	0.6
Cn1nnnc1SCC(=O)N/N=C/c1ccccc1O	> 10
Cn1nnnc1SCC(=O)N/N=C/c1cccc(O)c1	4.5
COc1ccccc1/C=N/NC(=O)CSc1nnnn1C	7
COc1cccc(/C=N/NC(=O)CSc2nnnn2C)c1	> 10
Cc1ccccc1/C=N/NC(=O)CSc1nnnn1C	> 10
Cc1cccc(/C=N/NC(=O)CSc2nnnn2C)c1	2
Cn1nnnc1SCC(=O)N/N=C/c1cccc(Cl)c1Cl	0.632

System: Pichia kudriavzevii
Experiment: Antifungal activity against Candida krusei NRRL Y-7179 after 24 hrs by microdilution susceptibility assay
Type: functional
Settings: NRRL Y-7179, 24 h
How it was run: as §1

MIC [µg/mL]	SMILES
> 8000	Cn1nnnc1SCC(=O)N/N=C/c1ccccc1Br
> 8000	Cn1nnnc1SCC(=O)N/N=C/c1cccc(Br)c1
> 8000	Cn1nnnc1SCC(=O)N/N=C/c1ccccc1O
> 8000	COc1ccccc1/C=N/NC(=O)CSc1nnnn1C
> 8000	Cc1ccccc1/C=N/NC(=O)CSc1nnnn1C

Second part, the compound before the results:

SMILES	MIC [µg/mL]
Cn1nnnc1SCC(=O)N/N=C/c1cccc(Cl)c1	> 8000
Cn1nnnc1SCC(=O)N/N=C/c1cccc(O)c1	> 8000
COc1cccc(/C=N/NC(=O)CSc2nnnn2C)c1	> 8000
Cc1cccc(/C=N/NC(=O)CSc2nnnn2C)c1	> 8000
Cn1nnnc1SCC(=O)N/N=C/c1cccc(Cl)c1Cl	> 8000

System: Candida albicans
Experiment: Antifungal activity against Candida albicans ATCC 90028 after 24 hrs by microdilution susceptibility assay
Type: functional
Settings: ATCC 90028, 24 h
How it was run: as §1

MIC [µg/mL]	SMILES
> 8000	Cn1nnnc1SCC(=O)N/N=C/c1ccccc1Br
> 8000	Cn1nnnc1SCC(=O)N/N=C/c1cccc(Br)c1
> 8000	Cn1nnnc1SCC(=O)N/N=C/c1ccccc1O
> 8000	COc1ccccc1/C=N/NC(=O)CSc1nnnn1C
> 8000	Cc1ccccc1/C=N/NC(=O)CSc1nnnn1C

Further lines, the compound ahead of its results:

SMILES	MIC [µg/mL]
Cn1nnnc1SCC(=O)N/N=C/c1cccc(Cl)c1	> 8000
Cn1nnnc1SCC(=O)N/N=C/c1cccc(O)c1	> 8000
COc1cccc(/C=N/NC(=O)CSc2nnnn2C)c1	> 8000
Cc1cccc(/C=N/NC(=O)CSc2nnnn2C)c1	> 8000
Cn1nnnc1SCC(=O)N/N=C/c1cccc(Cl)c1Cl	> 8000

System: Nakaseomyces glabratus
Experiment: Antifungal activity against Candida glabrata Osmangazi University clinical isolate after 24 hrs by microdilution susceptibility assay
Type: functional
Settings: not given
How it was run: as §1

MIC [µg/mL]	SMILES
> 8000	Cn1nnnc1SCC(=O)N/N=C/c1ccccc1Br
> 8000	Cn1nnnc1SCC(=O)N/N=C/c1cccc(Br)c1
> 8000	Cn1nnnc1SCC(=O)N/N=C/c1ccccc1O
> 8000	COc1ccccc1/C=N/NC(=O)CSc1nnnn1C
> 8000	Cc1ccccc1/C=N/NC(=O)CSc1nnnn1C

Continued, compound first:

SMILES	MIC [µg/mL]
Cn1nnnc1SCC(=O)N/N=C/c1cccc(Cl)c1	> 8000
Cn1nnnc1SCC(=O)N/N=C/c1cccc(O)c1	> 8000
COc1cccc(/C=N/NC(=O)CSc2nnnn2C)c1	> 8000
Cc1cccc(/C=N/NC(=O)CSc2nnnn2C)c1	> 8000
Cn1nnnc1SCC(=O)N/N=C/c1cccc(Cl)c1Cl	> 8000

System: Candida parapsilosis
Experiment: Antifungal activity against Candida parapsilosis NRRL Y-12696 after 24 hrs by microdilution susceptibility assay
Type: functional
Settings: Lodderomyces parapsilosis, NRRL Y-12696, 24 h
How it was run: as §1

MIC [µg/mL]	SMILES
> 8000	Cn1nnnc1SCC(=O)N/N=C/c1ccccc1Br
> 8000	Cn1nnnc1SCC(=O)N/N=C/c1cccc(Br)c1
> 8000	Cn1nnnc1SCC(=O)N/N=C/c1ccccc1O
> 8000	COc1ccccc1/C=N/NC(=O)CSc1nnnn1C
> 8000	Cc1ccccc1/C=N/NC(=O)CSc1nnnn1C

Second part, the compound before the results:

SMILES	MIC [µg/mL]
Cn1nnnc1SCC(=O)N/N=C/c1cccc(Cl)c1	> 8000
Cn1nnnc1SCC(=O)N/N=C/c1cccc(O)c1	> 8000
COc1cccc(/C=N/NC(=O)CSc2nnnn2C)c1	> 8000
Cc1cccc(/C=N/NC(=O)CSc2nnnn2C)c1	> 8000
Cn1nnnc1SCC(=O)N/N=C/c1cccc(Cl)c1Cl	> 8000

System: Candida albicans
Experiment: Antifungal activity against Candida albicans clinical isolate after 24 hrs by microdilution susceptibility assay
Type: functional
Settings: not given
How it was run: as §1

MIC [µg/mL]	SMILES
> 8000	Cn1nnnc1SCC(=O)N/N=C/c1ccccc1Br
> 8000	Cn1nnnc1SCC(=O)N/N=C/c1cccc(Br)c1
> 8000	Cn1nnnc1SCC(=O)N/N=C/c1ccccc1O
> 8000	COc1ccccc1/C=N/NC(=O)CSc1nnnn1C
> 8000	Cc1ccccc1/C=N/NC(=O)CSc1nnnn1C

Continued, compound first:

SMILES	MIC [µg/mL]
Cn1nnnc1SCC(=O)N/N=C/c1cccc(Cl)c1	> 8000
Cn1nnnc1SCC(=O)N/N=C/c1cccc(O)c1	> 8000
COc1cccc(/C=N/NC(=O)CSc2nnnn2C)c1	> 8000
Cc1cccc(/C=N/NC(=O)CSc2nnnn2C)c1	> 8000
Cn1nnnc1SCC(=O)N/N=C/c1cccc(Cl)c1Cl	> 8000

System: Cyberlindnera jadinii
Experiment: Antifungal activity against Candida utilis NRRL Y-900 after 24 hrs by microdilution susceptibility assay
Type: functional
Settings: Williopsis jadinii, NRRL Y-900, 24 h
How it was run: as §1

MIC [µg/mL]	SMILES
> 8000	Cn1nnnc1SCC(=O)N/N=C/c1ccccc1Br
> 8000	Cn1nnnc1SCC(=O)N/N=C/c1cccc(Br)c1
> 8000	Cn1nnnc1SCC(=O)N/N=C/c1ccccc1O
> 8000	COc1ccccc1/C=N/NC(=O)CSc1nnnn1C
> 8000	Cc1ccccc1/C=N/NC(=O)CSc1nnnn1C

Further lines, the compound ahead of its results:

SMILES	MIC [µg/mL]
Cn1nnnc1SCC(=O)N/N=C/c1cccc(Cl)c1	> 8000
Cn1nnnc1SCC(=O)N/N=C/c1cccc(O)c1	> 8000
COc1cccc(/C=N/NC(=O)CSc2nnnn2C)c1	> 8000
Cc1cccc(/C=N/NC(=O)CSc2nnnn2C)c1	> 8000
Cn1nnnc1SCC(=O)N/N=C/c1cccc(Cl)c1Cl	> 8000
